Screens (PubChem BioAssay)
KCNQ1 inh: blocks the human KCNQ1 potassium channel; P51787; CHO-K1 KCNQ1, FluxOR thallium flux fluorescence; active compounds read high; B-score at 10 µM; 310,000 tested, 1.3% active; AID 2642;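 active = compounds whose thallium flux B-score, printed positive for inhibition, exceeds three library SD while starting fluorescence stays within three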;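 also: channel opened by potassium depolarization with thallium stimulus after 20 min compound exposure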
KCNK3 inh: human KCNK3 channel inhibition, primary screen; O14649; CHO-KCNK3 thallium flux, FluxOR fluorescence; active compounds read low; B-score at 10 µM; 340,000 tested, 0.84% active;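 active = B-score under library mean minus 4 SD, starting fluorescence ratio at most library mean plus 5 SD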;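 also: more negative B-score means stronger inhibition of thallium flux through KCNK3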
KCNK9 inh: inhibitors of human KCNK9 two-pore domain potassium channel | HEK293 KCNK9, FluxOR thallium flux fluorescence; active compounds read low | 310,000 tested, 1.2% active | Q9NPC2 | B-score at 10 µM;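 active = ratio B-score over 3 SD below the library mean, with starting fluorescence within 5 SD of its mean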;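 also: negative B-score means less thallium flux so channel inhibition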
PHOSPHO1 block: inhibitors of human PHOSPHO1 phosphatase | 290,000 tested, 1.1% active | recombinant PHOSPHO1, absorbance phosphatase assay | Q8TCT1 | inhibition, % at 13.3 µM; in the data active = inhibition above about 60%
hERG protect: hERG (human) protection from proarrhythmic block. CHO-hERG, FluxOR thallium flux, dofetilide IC70 present. 310,000 tested, 0.51% active. activation (rescue from dofetilide block), less the hit threshold, % at 10 µM. Q12809;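 active = activation above the mean of controls blocked by dofetilide plus 5 SD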;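 also: thallium influx through hERG after potassium depolarization seen as dye fluorescence rise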
KCNQ1 pot: potentiates or activates the human KCNQ1 potassium channel; P51787; CHO-K1 KCNQ1, thallium flux FluxOR fluorescence; active compounds read high; B-score at 10 µM; 310,000 tested, 0.35% active; AID 2648;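 active = fluorescence ratio B-score, a plate-corrected score, at least three library SD, with initial intensity B-score within 5 SD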
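System: CHO-K1 cells stably expressing KCNQ1 / Medium: assay buffer for compound exposure, DMSO matched across wells / Reagent: thallium- and potassium-containing depolarizing buffer / Compound: one concentration, matched DMSO / Incubation: 20 min compound pretreatment at room temperature / Measured by: kinetic FluxOR fluorescence, 10 s baseline plus 110 s post-stimulus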
* hit, by the source's call; i = inactive; / = no result given; ! = repeats disagree. This is a sample that favours compounds with a hit; in the whole collection about 4% have one here.

SMILES	KCNQ1 inh	KCNK3 inh	KCNK9 inh	PHOSPHO1 block	hERG protect	KCNQ1 pot
C=C[C@H]1[C@H](OC2OC(CO)C(O)C(O)C2O)OC=C(C(=O)OC)[C@H]1C[C@H]1CC(=O)C[C@H](CC(=O)CCc2ccc(O)cc2)O1 (stereo partly specified)	i	/	i	/	-3	i
O=C(Nc1nc(-c2ccc(S(=O)(=O)N3CCCC3)cc2)cs1)c1cccs1	/	-11*	/	-2	/	/
O=C(O)CCN1C(=O)C(=C2CCCCCC2)SC1=S	i	i	i	-8	-2	i
O=C(NC(=S)Nc1nc2c(s1)CSc1ccccc1-2)c1ccccc1	i	i	i	47	29*	28*
COCc1c(C(=O)Nc2cccc(S(=O)(=O)N3CCCCC3)c2)oc2ccccc12	/	-9.3*	/	/	/	/
CC(c1ccc2c(c1)OCO2)n1c(=S)[nH]c2ccccc2c1=O (stereo unspecified)	/	i	/	/	/	/
O=C(c1ccco1)N1N=C(c2cccs2)CC1c1ccc(F)cc1 (stereo unspecified)	i	i	-7*	18	-16	i
NNC(=O)c1cc(C23CC4CC(CC(C4)C2)C3)nc2ccccc12	6*	i	i	-3	-10	i
O=C(CCNC(=O)C1CCN(S(=O)(=O)c2ccc(F)cc2)CC1)NCCc1cccc(F)c1	i	i	i	15	-6	i
Cc1cc(C)n(-c2c(C)[nH]c3ccccc23)n1	i	i	i	11	-4	i
O=C1CCCc2ccccc2N1Cc1cccc(Cl)c1	/	i	/	7	/	/
Cc1ccc(-n2c(=S)[nH]c3sc4c(c3c2=O)CCC4)cc1	i	i	i	-68	-2	8*
COCCCNC(=O)c1cc(-c2cccnc2)nc2ccc(S(=O)(=O)N3CCCCCC3)cc12	i	i	i	49	-6	i
CC(C)[C@H](NC(=O)c1ccccc1Cl)C(=O)Nc1ccc(S(=O)(=O)Nc2nccs2)cc1	/	i	/	/	/	/
Cc1cc(NC(=O)COC(=O)CCNS(=O)(=O)c2ccccc2)n(-c2ccccc2)n1	i	i	i	/	-15	i
COCCn1nnnc1C(c1cc2cc(C)ccc2[nH]c1=O)N1CCCCCC1 (stereo unspecified)	i	i	i	92*	-9	i
COC(=O)c1cnn2c(C(F)(F)F)cc(-c3ccccc3)nc12	i	i	i	6	5.2*	i
O=C(c1ccc(Cl)cc1)N1CCCC(C(=O)N2CCc3ccccc3C2)C1 (stereo unspecified)	i	i	i	60*	-7	i
COc1ccc(C(C)C)cc1S(=O)(=O)Nc1ccncc1	i	i	i	16	-7	i
O=C(Nc1cccc(S(=O)(=O)N2CCOCC2)c1)c1cc2ccccc2o1	i	i	i	43	-14	i
O=C(/C(N=Nc1cccc([N+](=O)[O-])c1)=C(/O)c1ccc(Br)cc1)C(F)(F)F	9*	/	-9.2*	37	-16	i
CCn1c(-c2csc(-c3ccc(Cl)cc3)n2)n[nH]c1=S	i	i	i	83*	-10	i
Cc1sc2nc(N)sc2c1C	/	i	/	90*	/	/
CC(=O)OCC(=O)[C@@]1(OC(C)=O)[C@@H](C)C[C@H]2[C@@H]3C[C@H](F)C4=CC(=O)C=C[C@]4(C)[C@@]3(F)[C@@H](O)C[C@@]21C	i	i	i	6	-11	29*
O=C(/C=C/c1cn(CC(O)CN2CCOCC2)c2ccccc12)c1cccs1 (stereo unspecified)	6*	/	i	16	-23	i
SMILES	KCNQ1 inh	KCNK3 inh	KCNK9 inh	PHOSPHO1 block	hERG protect	KCNQ1 pot
CCOC(=O)/C(C#N)=C/Nc1cc(C(=O)OCC)cc2c(OC)c(OC)ccc12	/	i	/	-1	/	/
CCc1ccc(/C=C2\Oc3c(ccc(O)c3CN3CCN(CCO)CC3)C2=O)cc1	11*	i	i	0	-29	i
COc1ccccc1/C=N/NC(=O)C(=O)NCc1cccnc1	i	i	i	45	-7	i
O=C(C1=C(O)C(=O)N(CC2CCCO2)C1c1ccccc1F)c1ccco1 (stereo unspecified)	i	i	i	45	-5	i
CN(C)CCN(Cc1ccccc1)S(=O)(=O)c1ccc2c(c1)n(C)c(=O)c(=O)n2C	i	i	-7*	12	-4	i
O=c1c2cc(Cl)ccc2nc(-c2ccccc2)n1O	i	i	i	-4	11*	8*
Cc1nc(NC(C)C(=O)O)c2nc(C)oc2n1 (stereo unspecified)	i	i	i	62*	-8	i
CCOc1ccc(N=Nc2cc(C(C)C)ccc2O)cc1	i	i	i	-13	9.1*	i
O=C(NCCN1CCCC1)c1ccc(Cn2c(=S)[nH]c3cc4c(cc3c2=O)OCO4)cc1	i	i	i	71*	-10	i
COc1ccc(NC(=S)NNC(=O)c2ccccc2OC(F)F)cc1	i	i	i	73*	-9	i
CN(CCn1ccnc1)Cc1cn(-c2ccccc2)nc1-c1ccc2c(c1)OCO2	i	i	i	60*	-31	i
COCCCn1c(SCc2nnc(-c3ccc(OC)c(OC)c3)o2)nc2ccccc2c1=O	i	i	i	-6	-1	i
O=c1ccc(-c2nc3ccccc3n2Cc2ccc(Cl)cc2)c[nH]1	i	i	i	20	-12	10*
CCc1nc(SCC(=O)Nc2cc(OC)ccc2OC)c2c(C)c(C)sc2n1	i	i	-6.6*	32	-6	i
Cc1cc(C)nc(SCc2csc(N)n2)n1	i	i	i	84*	-4	i
C/C(=N/NS(=O)(=O)c1ccccc1)c1ccc(Cl)cc1	i	i	i	24	-8	i
Cc1ccc(NC(=O)NC2CCCc3ccccc32)cc1 (stereo unspecified)	i	i	i	27	-9	i
CCn1c(-c2ccc3[nH]c(C)c(C)c3c2)n[nH]c1=S	i	i	i	94*	-8	i
COc1ccc(-c2nnc(CSc3nnc(-c4ccncc4)n3C3CCCCC3)o2)cc1OC	i	i	i	-27	-6	i
Cc1cc(Br)cc(/C=N/NC(=O)c2ccc3c(c2)OCO3)c1O	8*	i	i	8	-5	i
Clc1ccc(/C=C/c2nc3ccccc3[nH]2)cc1	i	i	i	24	-7	i
CCn1c(C)nnc1SCC(=O)Nc1nccs1	i	i	i	40	-5	i
CCCCNc1c(-c2cccc(-c3ccc(OC)cc3)c2)nc2cc(C)ccn12	/	-8.7*	/	/	/	/
